Screening data (PubChem)
NPY Y2 blocker = NPY-Y2 receptor antagonists, primary screen, cell-based; Neuropeptide Y receptor type 2 (Homo sapiens), P49146; NPY-Y2 expressing cells, antagonist mode; AID 793, 2007; inhibition, % at 2.7 µM; actives 0.99% (n = 140,000); in the data active = inhibition above about 17%
Target sequence (P49146 whole entry, looked up): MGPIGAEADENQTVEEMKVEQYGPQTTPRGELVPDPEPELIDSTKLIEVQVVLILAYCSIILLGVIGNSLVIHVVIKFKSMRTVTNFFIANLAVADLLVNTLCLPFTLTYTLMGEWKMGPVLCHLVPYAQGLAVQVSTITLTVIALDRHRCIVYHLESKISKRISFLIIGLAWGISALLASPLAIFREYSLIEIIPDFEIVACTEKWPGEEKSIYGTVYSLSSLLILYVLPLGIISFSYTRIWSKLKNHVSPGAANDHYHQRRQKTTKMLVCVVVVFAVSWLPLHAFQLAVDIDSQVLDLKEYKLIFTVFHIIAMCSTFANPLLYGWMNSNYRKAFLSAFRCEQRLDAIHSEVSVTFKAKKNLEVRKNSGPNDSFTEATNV
NPY-Y2 PAM-ag = NPY-Y2 potentiators or agonists, primary screen, cell-based | cells expressing NPY-Y2, potentiator/agonist read-out | Neuropeptide Y receptor type 2 (Homo sapiens), P49146 | activation, % at 3.6 µM | actives 0.45% (n = 220,000); in the data active = activation above about 27%;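 also: cells stimulated with NPY near EC25 plus isoproterenol at EC100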
NPY-Y1 PAM-ag = NPY-Y1 receptor potentiators or agonists, primary screen, cell-based. Neuropeptide Y receptor type 1 (Homo sapiens), P25929. NPY-Y1 expressing cells, potentiator/agonist activation. activation, % at 3.6 µM. actives 0.37% (n = 220,000); in the data active = activation above about 33%, passing the limit was not always enough;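 also: cells stimulated with NPY at EC10 then isoproterenol at EC100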
Target sequence (P25929 whole entry, looked up): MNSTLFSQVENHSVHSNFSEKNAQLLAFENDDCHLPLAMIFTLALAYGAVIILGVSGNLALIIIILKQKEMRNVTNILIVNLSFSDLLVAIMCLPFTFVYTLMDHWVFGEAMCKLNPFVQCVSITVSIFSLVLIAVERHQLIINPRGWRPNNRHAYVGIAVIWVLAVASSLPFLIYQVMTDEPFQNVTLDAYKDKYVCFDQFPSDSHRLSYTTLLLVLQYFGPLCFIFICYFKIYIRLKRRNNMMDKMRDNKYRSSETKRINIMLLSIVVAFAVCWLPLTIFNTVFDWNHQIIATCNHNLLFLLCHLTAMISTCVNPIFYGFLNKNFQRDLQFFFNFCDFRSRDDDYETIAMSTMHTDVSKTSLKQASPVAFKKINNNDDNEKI
NPY Y1 blocker = NPY-Y1 receptor antagonists, primary screen, cell-based; Neuropeptide Y receptor type 1 (Homo sapiens), P25929; HEK293-CNG Y1 cells, membrane potential fluorescence; NPY at EC95, then isoproterenol; inhibition, % at 3.6 µM; actives 1% (n = 200,000);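 active = inhibition above the campaign mean inhibition of all tested compounds plus 3 SD, cut at about 20% in these data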
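Assay system: HEK293 cells with Y1 receptor plus CNG channel | Probe or stimulus: NPY (25 nM), isoproterenol (1 µM), Ro 20-1724 (25 µM) | Timing: Compound incubation 1 h at room temperature, readout 45 min post-stimulation | Measured by: Membrane-potential fluorescent dye readout | Benchmarks: High control isoproterenol alone, low control NPY with isoproterenol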
Measles CPE = compounds protecting cells from measles virus cytopathic effect, primary screen, measles RdRp inhibitor project, single point, MLSMR library, absorbance; protection (pct of control), % at 4 µM; actives 1.5% (n = 140,000); AID 841, 2007; Measles virus-infected cells, CPE protection; in the data active = protection mostly above about 24%, no sharp cut-off; inactive = mostly below about 26%
Mdm2 ligase inh = MDM2-luciferase reporter signal enhancers, primary screen, MDM2 E3 ligase inhibitor project, cell-based, luminescence, 1536-well; AID 1230, 2008; actives 0.11% (n = 210,000); cell-based MDM2 ubiquitination luciferase reporter, 2 h; 0 = plate control, 100 = twice control, blank-subtracted; signal enhancement, % at 5 µM;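 active = signal enhancement of 30% or more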;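 also: luminescence tracks abundance of the self-degrading MDM2-luciferase fusion protein; higher signal means inhibition of MDM2 E3 ligase activity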
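Buffer or medium: Cells held in DMEM | Assay system: Stable mammalian line carrying autodegrading MDM2–luciferase fusion reporter | Quantity: 2000 cells/well | Times: 4 h settle plus 2 h compound, 37 °C | Doses: One concentration, 5 µM, with 0.2% DMSO | Technique: Luminescence with SteadyLite reagent, 15 min at room temperature | Benchmarks: Plate controls and plate blanks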
NPY-Y2 confirm = NPY-Y2 potentiators or agonists, confirmation, cell-based | cell-based NPY-Y2 potentiator/agonist assay | actives 20% (n = 450) | activation, % at 3.6 µM | AID 1539, 2009 | shares compounds with NPY-Y2 PAM-ag; in the data active = activation above about 33%
NPY-Y1 counter = NPY-Y1 potentiators or agonists, counter-screen for NPY-Y2 potentiator project, cell-based, fluorescence. shares compounds with NPY-Y2 PAM-ag. Y1 HEK293-CNG cells, membrane potential fluorescence. activation, % at 3.6 µM. actives 20% (n = 450). AID 1651, 2009; in the data active = activation above about 45%;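 also: cells stimulated with submaximal NPY then isoproterenol with phosphodiesterase inhibitor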
NPY-Y1 ag 2 = NPY-Y1 direct agonists, selectivity assay for NPY-Y2 potentiator project, cell-based, fluorescence; activation, % at 3.6 µM; shares compounds with NPY-Y2 PAM-ag; actives 37% (n = 450); HEK293 Y1-CNGC, membrane potential fluorescence, agonism;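 active = activation above the mean of DMSO-only control wells plus 3 SD, cut at about 18% in these data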;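 also: cells stimulated with 1 µM isoproterenol plus the PDE inhibitor Ro 20-1724; Y1 agonists lower the membrane potential dye signal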
CNGC inhibitor = CNGC cAMP sensor activity inhibitors, counter-screen for NPY-Y2 potentiator project, cell-based, HEK293-CNG parental, membrane potential fluorescence | shares compounds with NPY-Y2 PAM-ag | actives 32% (n = 450) | isoproterenol cAMP | inhibition, % at 3.6 µM;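 active = inhibition above the control-well mean plus 3 SD of those wells, cut at about 22% in these data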
Y2 agonist ctr = NPY-Y2 direct agonists, counter-screen for NPY-Y2 potentiator project, cell-based, fluorescence | AID 1710, 2009 | activation, % at 3.6 µM | actives 56% (n = 450) | shares compounds with NPY-Y2 PAM-ag | HEK293 Y2/CNGC cells, membrane potential fluorescence, agonist mode;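 active = activation above the mean of solvent-only control wells plus 3 SD, cut at about 10% in these data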;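 also: cells stimulated by isoproterenol with no NPY added so direct agonism is tested; agonism lowers probe fluorescence through less cAMP and CNG channel opening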
Each line names hits and unclear results; the compound was inactive in the other large screens (follow-up assays come after a bar, where shown). Compounds with a hit are over-represented: about 2.8% of the library has one in this group of screens.

CN(C)CCCN(C(=O)/C=C/c1cccs1)c1nc2c(F)cccc2s1	NPY-Y2 PAM-ag 35.9 (no result: NPY Y2 blocker, Measles CPE) | NPY-Y2 confirm 65.8 | NPY-Y1 counter 73.4 | NPY-Y1 ag 2 54.9 | CNGC inhibitor 63.4 | Y2 agonist ctr 64.5
Cc1nc2ccccn2c1-c1ccnc(SCc2ccc(Cl)cc2)n1	NPY-Y2 PAM-ag 48.7 (no result: NPY Y2 blocker, NPY Y1 blocker, Measles CPE) | NPY-Y2 confirm inactive | NPY-Y1 counter inactive | NPY-Y1 ag 2 inactive | CNGC inhibitor inactive | Y2 agonist ctr inactive
COc1cccc(-n2c([S-])c(C(=O)Nc3ccc(S(=O)(=O)N4CCOCC4)cc3)[n+]3cc(C(N)=O)ccc23)c1	none (no result: NPY Y2 blocker, NPY Y1 blocker, Measles CPE)
N#Cc1cnn(-c2ccc(F)cc2)c1N	NPY-Y2 PAM-ag 55 (no result: NPY Y2 blocker, NPY Y1 blocker, Measles CPE) | NPY-Y2 confirm inactive | NPY-Y1 counter inactive | NPY-Y1 ag 2 inactive | CNGC inhibitor inactive | Y2 agonist ctr inactive
Cc1cc(Cl)n2nc(C)c(-c3ccc(Cl)cc3)c2n1	NPY-Y2 PAM-ag 28 (no result: NPY Y2 blocker, Measles CPE) | NPY-Y2 confirm 42 | NPY-Y1 counter 59 | NPY-Y1 ag 2 59 | CNGC inhibitor 63 | Y2 agonist ctr 45
COc1ccc(/C=C/C(=O)c2c(O)ccc3c(C)cc(=O)oc23)cc1	NPY-Y2 PAM-ag 64 | NPY-Y2 confirm inactive | NPY-Y1 counter inactive | NPY-Y1 ag 2 inactive | CNGC inhibitor inactive | Y2 agonist ctr inactive
CNC[C@H](O)c1ccc(O)c(O)c1	NPY-Y2 PAM-ag 60.5 (no result: Mdm2 ligase inh) | NPY-Y2 confirm 59.4 | NPY-Y1 counter 47.9 | NPY-Y1 ag 2 71.0 | CNGC inhibitor 57.9 | Y2 agonist ctr 48.9
COCCCNC(=O)C1CCN(C(=O)c2cc3sccc3n2Cc2ccc(F)cc2)CC1	none
Cc1ccc(S(=O)(=O)N(C)CC(=O)OCC(=O)N2CCCC2=O)cc1	NPY-Y2 PAM-ag 50 (no result: NPY Y2 blocker, Measles CPE) | NPY-Y2 confirm inactive | NPY-Y1 counter inactive | NPY-Y1 ag 2 inactive | CNGC inhibitor inactive | Y2 agonist ctr inactive
COc1ccc2c(c1)CCC(C)N2C(=O)C(=O)c1c[nH]c2ccccc12 (stereo unspecified)	none (no result: NPY Y2 blocker, NPY Y1 blocker, Measles CPE)
CCOc1ccccc1N(C(=O)c1ccco1)C(C(=O)NC1CCCC1)c1cccnc1 (stereo unspecified)	none
CC(C)Cn1c(S(=O)(=O)O)nc2ccccc21	none (no result: NPY Y2 blocker, NPY Y1 blocker, Measles CPE)
Cc1ccc(NC(=O)c2ccccc2NS(=O)(=O)c2ccc(Cl)s2)cc1	NPY-Y2 PAM-ag 43.3 | NPY-Y2 confirm inactive | NPY-Y1 counter inactive | NPY-Y1 ag 2 inactive | CNGC inhibitor inactive | Y2 agonist ctr inactive
CCOC(=O)C(=CNc1cc(C)nn1-c1ccc(C)cc1)C(=O)OCC	NPY-Y2 PAM-ag 36.2 | NPY-Y2 confirm inactive | NPY-Y1 counter inactive | NPY-Y1 ag 2 inactive | CNGC inhibitor inactive | Y2 agonist ctr inactive
COc1ccc(Oc2ccc(/C=C/C(=O)c3ccc(O)cc3)cc2[N+](=O)[O-])cc1	NPY-Y2 PAM-ag 38 | NPY-Y2 confirm inactive | NPY-Y1 counter inactive | NPY-Y1 ag 2 23 | CNGC inhibitor inactive | Y2 agonist ctr 11
Cc1ccc(C(=O)Cn2nc(C(=O)O)c3ccccc3c2=O)cc1C	none (no result: NPY Y2 blocker, NPY Y1 blocker, Measles CPE)
COc1cc(C(=O)Nc2ccc(NC(C)=O)cc2)ccc1OCc1ccccc1	none (no result: NPY Y2 blocker, Measles CPE)
Cc1ccc(C(=O)NCC(=O)N/N=C/c2cccs2)cc1C	none (no result: NPY Y2 blocker, Measles CPE)
CN(C)CCCN(C(=O)CCc1ccccc1)c1nc2c(F)cccc2s1	none
O=C(Nc1ccc(OCC(F)(F)C(F)F)c(C(F)(F)F)c1)c1ccccc1O	NPY-Y2 PAM-ag 61 | NPY-Y2 confirm inactive | NPY-Y1 counter inactive | NPY-Y1 ag 2 inactive | CNGC inhibitor inactive | Y2 agonist ctr inactive
O=C(Nc1cccc([N+](=O)[O-])c1)c1cc2ccccc2cc1O	NPY-Y2 PAM-ag 57.4 (no result: NPY Y2 blocker, NPY Y1 blocker, Measles CPE) | NPY-Y2 confirm inactive | NPY-Y1 counter inactive | NPY-Y1 ag 2 inactive | CNGC inhibitor inactive | Y2 agonist ctr 11.2
NC(=O)c1ccc(N2CCN(S(=O)(=O)c3ccccc3)CC2)c([N+](=O)[O-])c1	NPY-Y2 PAM-ag 31.1 (no result: NPY Y2 blocker, Measles CPE) | NPY-Y2 confirm inactive | NPY-Y1 counter inactive | NPY-Y1 ag 2 inactive | CNGC inhibitor inactive | Y2 agonist ctr inactive
CC(=O)N1CCN(c2ccc(NC(=O)c3ccc(N4CCCC4)c([N+](=O)[O-])c3)cc2Cl)CC1	none
Cc1ccccc1CN1CCN(Cc2ccccc2C(F)(F)F)CC1	none
Cc1cccc2sc(N(CCN(C)C)C(=O)/C=C/c3cccs3)nc12	NPY-Y2 PAM-ag 52.9 | NPY-Y2 confirm 91.0 | NPY-Y1 counter 112.2 | NPY-Y1 ag 2 96.8 | CNGC inhibitor 86.1 | Y2 agonist ctr 100.3
CN(Cc1ccccc1NS(=O)(=O)c1ccc2ccccc2c1)C1CCCCC1	none (no result: NPY Y2 blocker, Measles CPE)
COC(=O)/C(=C/c1cn(C(C)=O)c2ccccc12)[N+](=O)[O-]	NPY-Y2 PAM-ag 61 (no result: NPY Y2 blocker, NPY Y1 blocker, Measles CPE) | NPY-Y2 confirm inactive | NPY-Y1 counter inactive | NPY-Y1 ag 2 25 | CNGC inhibitor inactive | Y2 agonist ctr 18
CC(C)(C)C(=O)OCc1nc(-c2ccc(C(F)(F)F)cc2)cs1	none (no result: NPY Y2 blocker, NPY Y1 blocker, Measles CPE)
O=C(NCCN1CCOCC1)c1ccc2ccccc2c1	none
COc1ccc(-c2ccccc2)cc1NCc1ccc(OC)c(OC)c1	none
Cc1cc(C(=O)COC(=O)c2ccccc2O)c(C)n1Cc1cccs1	none
